In the library only some 1.8% were active in any assay of this set; here they are far more common.
Runt-CBFb FRET = inhibitors of human RUNX1 Runt domain binding to CBFb; inhibition, % at 20 µM; Cerulean-Runt/Venus-CBFb FRET ratio 530/480, 1 h; Q01196+Q13951; 220,000 tested, 0.46% active; AID 1496;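 active = inhibition over about 50% at 20 µM in the single-dose screen, limit read from the data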;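 also: 0% = DMSO wells and 100% = excess unlabeled CBFb competitor control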
Target sequence (Q01196 whole entry, looked up, the tested form may be a part): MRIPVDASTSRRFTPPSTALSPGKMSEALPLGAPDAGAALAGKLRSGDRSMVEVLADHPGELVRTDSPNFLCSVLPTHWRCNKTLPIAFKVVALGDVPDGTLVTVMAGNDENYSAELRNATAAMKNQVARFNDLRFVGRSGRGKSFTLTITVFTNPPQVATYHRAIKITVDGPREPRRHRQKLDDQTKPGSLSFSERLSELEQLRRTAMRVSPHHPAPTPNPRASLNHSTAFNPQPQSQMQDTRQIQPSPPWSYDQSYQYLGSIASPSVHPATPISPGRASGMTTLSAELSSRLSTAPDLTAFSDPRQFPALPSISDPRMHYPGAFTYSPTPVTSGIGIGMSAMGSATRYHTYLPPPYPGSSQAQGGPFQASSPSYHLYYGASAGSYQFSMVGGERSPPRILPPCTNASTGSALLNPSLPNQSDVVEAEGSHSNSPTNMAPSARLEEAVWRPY
Target sequence (Q13951 whole entry, looked up, the tested form may be a part): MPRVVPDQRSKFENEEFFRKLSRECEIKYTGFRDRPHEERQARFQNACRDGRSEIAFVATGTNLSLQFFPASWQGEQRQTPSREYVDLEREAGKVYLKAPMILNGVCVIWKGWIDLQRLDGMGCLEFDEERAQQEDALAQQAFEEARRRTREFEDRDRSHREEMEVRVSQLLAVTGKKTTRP
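Assay system: Cerulean-tagged RUNX1 Runt domain (FRET donor) fusion protein / Amount: 100 nM each of Venus-CBFb and Cerulean-Runt domain / Medium: Tris buffer pH 7.5 with salts and BSA / Also added: Venus-CBFb 100 nM / Schedule: 1 h complex formation plus 1 h compound treatment, room temperature / Signal: FRET fluorescence / Read-out: loss of energy transfer signal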
RanGTP-Imp inh = inhibitors of RanGTP-importin-beta interaction, primary screen, biochemical, FRET, CFP-Ran, YFP-importin-beta, homogeneous; cell-free CFP-Ran/YFP-importin-beta FRET ratio; inhibition, % (test concentration not listed); AID 2216; 300,000 tested, 1.1% active;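 active = more than half of the replicate wells show a fall in the fluorescence ratio signal beyond about 16%, limit read from the data, passing the limit was not always enough; inconclusive = exactly half of the replicate wells pass the set limit; inactive = fewer than half of replicates pass the limit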;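 also: 0% = DMSO wells and 100% = Ran loaded with GDP instead of GTP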
Hck-Nef inh = inhibitors of human Hck kinase activated by Nef; Recombinant Hck-YEEI plus Nef, Z-Lyte FRET kinase assay; AID 463187; 220,000 tested, 0.68% active; P08631; inhibition, % at 20 µM;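 active = Hck-Nef kinase inhibition above about 50%, limit read from the data; inactive = inhibition below that limit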;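 also: 0% = DMSO with Hck plus Nef and 100% = Hck alone without Nef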
Runt-SMMHC FRET = blocks binding of human RUNX1 Runt domain to CBFb-SMMHC | Q01196+Q13951 | Cerulean-Runt/Venus-CBFb-SMMHC FRET ratio 530/480, 1 h | inhibition, % at 20 µM | 220,000 tested, 0.74% active | AID 1434;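 active = mean inhibition across duplicate retests at 20 µM reaching about 50%, limit read from the data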;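 also: 0% = DMSO wells and 100% = wells with excess untagged CBFb-SMMHC; inhibitors lower the FRET ratio by blocking Runt binding to CBFb-SMMHC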
Hck Nef conf = Hck-Nef kinase inhibition, confirmation. Recombinant Hck-YEEI:Nef, Z-Lyte FRET kinase assay. calls only at 10 µM. shares compounds with Hck-Nef inh. 1,300 tested, 28% active;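 active = average inhibition of at least 50%, with Z-scores no higher than 3 in both the phospho-tyrosine peptide and fluorescence counterscreens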
Starred values were filed as active, the others as inactive; i = inactive; ? = inconclusive; . = not tested or not shown; + = active, no number.

SMILES	Runt-CBFb FRET	RanGTP-Imp inh	Hck-Nef inh	Runt-SMMHC FRET	Hck Nef conf
N#C/C(=C\c1ccccc1OCc1ccc(C(=O)O)cc1)C(=O)Nc1ccc(O)cc1	0	-3	69*	-2	i
CC(C)C[C@H](CO)Nc1nc(Nc2cccc(Cl)c2)c2ncn(C(C)C)c2n1	1	-1	106*	2	+
CCOC(=S)NC(=O)c1sc2ccccc2c1Cl	0	53*	2	2	.
CCC1(C)Cc2c(sc(NC(=S)NC(=O)c3ccccc3)c2C#N)CO1 (configuration not stated)	46	3	2	21	.
CCCc1ccc2oc(C(=O)N3CCC(C(N)=O)(N4CCCCC4)CC3)c(C)c2c1	.	0	.	.	.
Fc1cccc(-n2c(-c3cccs3)nc3nc4ccccc4nc32)c1	-114	-9	59*	-134	i
CCn1c(O)c(/C=C2\C=Nc3ccccc32)sc1=O	-2	0	19	3	.
CCCOC(=O)c1cc(-c2ccc(/C=C3/C(=O)N(C)C(=O)C(C#N)=C3C)o2)ccc1Cl	.	.	24	.	.
COc1ccc(S(=O)(=O)N(Cc2ccccc2)Cc2nc3ccccc3c(=O)[nH]2)cc1	1	4	0	4	.
O=C(CNc1ccccc1)N/N=C/c1cc([N+](=O)[O-])ccc1N1CCCC1	-6	0	3	-28	.
Cc1sc2ncnc(N3CCC(C(=O)NNC(=O)COc4cccc(C(F)(F)F)c4)CC3)c2c1C	.	0	.	.	.
Cc1cc(/C=C2\SC(=Nc3ccccc3)NC2=O)c(C)n1-c1ccc(S(N)(=O)=O)cc1	0	21*	59*	-2	i
CCOCCCn1c(=NC(=O)c2cccs2)c(C#N)cc2c(=O)n3cccc(C)c3nc21	76*	121*	20	81*	.
Cc1ccc(NC(=O)CN2C(=O)S/C(=C\c3cccn3-c3cccc(C(=O)O)c3)C2=O)c(C)c1	-6	8	78*	-15	+
O=C(O)c1ccc(N2C(=O)/C(=C/c3ccc(-c4ccc([N+](=O)[O-])cc4)o3)C=C2c2ccccc2)cc1	11	-11	72*	-44	+
O=C(O)c1ccc(-c2ccc(/C=C3\NC(=O)N(Cc4ccc(Cl)cc4)C3=O)o2)cc1Cl	20	58*	53*	21	i
CCC(=O)Nc1sc2c(c1C(N)=O)CCN(C(C)=O)C2	.	1	6	-3	.
COc1ccc2nc(-n3c(O)c(C4=c5ccccc5=NC4=O)[nH]c3=S)sc2c1	-12	-10	103*	-12	+
COc1cc2[nH]c(=O)n(CCC(=O)N3CCN(c4cccc(C)c4C)CC3)c(=O)c2cc1OC	3	1	74*	0	i
Cc1ccc(N(CC(=O)N(C)Cc2ccccc2)S(C)(=O)=O)cc1C	.	-1	.	.	.
NS(=O)(=O)c1ccc(NS(=O)(=O)c2ccc(C3CNC(=O)C3)cc2)cc1 (configuration not stated)	.	0	.	.	.
CCOC(=O)c1ccccc1NC(=O)COc1ccccc1	-3	-1	-8	1	.
CCc1cc(-c2[nH]ncc2-c2ccc3c(c2)OCO3)c(O)cc1O	1	9	65*	-6	+
CCOC(=O)C1=C(CSc2nc(C)cc(C)c2C#N)OC(N)=C(C#N)C1c1ccccc1 (configuration not stated)	23	?	1	29	.
O=C(NCCCSc1ccccc1)c1cc(Cl)ccc1O	.	3	.	.	.
SMILES	Runt-CBFb FRET	RanGTP-Imp inh	Hck-Nef inh	Runt-SMMHC FRET	Hck Nef conf
CCN(CC)c1ccc(/C=C2\C(=O)c3ccc(C(=O)O)cc3C2=O)cc1	-30	.	64*	-100	i
Cc1ccc(/C=C2/SC(=S)N(c3ccc(S(=O)(=O)Nc4nccs4)cc3)C2=O)cc1	-3	0	59*	-13	i
COCCn1c(-c2ccc(SC)cc2)nc2c1c(=O)[nH]c(=O)n2CC(C)C	.	0	.	.	.
O=C(N/N=C/c1cccc([N+](=O)[O-])c1)c1ccccc1-n1cccc1	0	1	58*	1	i
NS(=O)(=O)c1ccc(NC(=S)N2CCN(c3ccccc3Cl)CC2)cc1	1	3	0	4	.
CC(C)(C)SCCNC(=O)c1ccccc1	1	4	54*	1	i
O=C1NN(c2ccc(Cl)cc2)C(=O)/C1=C\c1ccc(-c2cccc(C(=O)O)c2)o1	18	.	53*	8	i
CCSC1=C(C#N)C2(CCCCC2)C(C#N)C(=O)N1 (configuration not stated)	-4	.	3	1	.
